Data: ChEMBL document CHEMBL1909495, “Synthesis and kinetic testing of new inhibitors for a metallo-β-lactamase from Klebsiella pneumonia and Pseudomonas aeruginosa” (Eur J Med Chem, 2011)

Assays:
[1] = target: Beta-lactamase (Pseudomonas aeruginosa) (UniProt Q79MP6); test: Inhibition of Pseudomonas aeruginosa metallo-beta-lactamase IMP-1 expressed in Escherichia coli BL21(DE3) using CENTA as substrate at 10 uM by spectrophotometric analysis
Summary of the method: (§1)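 Single-point screen with inhibitor at 10 µM against IMP-1 lacking the 21-residue signal peptide (2 nM final). Buffer was 50 mM HEPES pH 7.0 with 0.1 M NaCl, 100 µM ZnCl2 and BSA at 20 µg/mL. Substrate was CENTA at 70 µM. CENTA hydrolysis was followed by 4-nitrophenolate absorbance at 405 nm and reported as percent inhibition.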

[2] = target: Beta-lactamase (Pseudomonas aeruginosa) (UniProt Q79MP6); test: Competitive inhibition of Pseudomonas aeruginosa metallo-beta-lactamase IMP-1 expressed in Escherichia coli BL21(DE3) using CENTA as substrate by spectrophotometric analysis
Summary of the method: (§2)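 IMP-1 lacking the first 21 signal-peptide residues, recombinantly expressed and purified, at 2 nM final. Buffer was 50 mM HEPES, 0.1 M NaCl, 100 µM ZnCl2, pH 7.0, with BSA at 20 µg/mL final. CENTA was varied from 5 to 70 µM final at three inhibitor concentrations. 4-Nitrophenolate release was read at 405 nm on a plate reader, and data were fitted by non-linear regression.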

[3] = test system: Klebsiella pneumoniae; test: Inhibition of Klebsiella pneumoniae metallo-beta-lactamase IMP-1 expressed in Escherichia coli BL21(DE3) using CENTA as substrate at 10 uM by spectrophotometric analysis; summary of the method: as §1
[4] = test system: Klebsiella pneumoniae; test: Competitive inhibition of Klebsiella pneumoniae metallo-beta-lactamase IMP-1 expressed in Escherichia coli BL21(DE3) using CENTA as substrate by spectrophotometric analysis; summary of the method: as §2
[5] = test system: Klebsiella pneumoniae; test: Uncompetitive inhibition of Klebsiella pneumoniae metallo-beta-lactamase IMP-1 expressed in Escherichia coli BL21(DE3) using CENTA as substrate by spectrophotometric analysis; summary of the method: as §2
[6] = target: Beta-lactamase (Pseudomonas aeruginosa) (UniProt Q79MP6); test: Uncompetitive inhibition of Pseudomonas aeruginosa metallo-beta-lactamase IMP-1 expressed in Escherichia coli BL21(DE3) using CENTA as substrate by spectrophotometric analysis; summary of the method: as §2

Chain of Beta-lactamase (Pseudomonas aeruginosa) (Q79MP6 19-246 limits assumed): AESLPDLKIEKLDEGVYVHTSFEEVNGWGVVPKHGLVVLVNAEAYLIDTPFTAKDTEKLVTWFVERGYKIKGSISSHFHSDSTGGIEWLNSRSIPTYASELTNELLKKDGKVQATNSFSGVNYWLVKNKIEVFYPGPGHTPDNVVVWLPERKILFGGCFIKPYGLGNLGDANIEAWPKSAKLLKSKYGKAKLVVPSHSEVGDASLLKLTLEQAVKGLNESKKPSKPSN

Structure (SMILES) | inhibition [1] [%] | Kic [2] [µM] | inhibition [3] [%] | Kic [4] [µM] | Kiuc [5] [µM] | Kiuc [6] [µM]
Cc1ccc(-n2c(-c3ccccc3)c(-c3ccccc3)c3c(N/N=C/c4ccccc4)ncnc32)cc1 | 13 | 18 | 13 | 18 |  | 
Cc1ccc(-n2cc(-c3ccccc3)c(C#N)c2N)cc1 | 0 |  | 0 |  |  | 
Cc1ccc(-n2cc(-c3ccccc3)c3c(Cl)ncnc32)cc1 | 9 | 33 | 9 | 33 | 106 | 106
Cc1ccc(-n2c(-c3ccccc3)c(-c3ccccc3)c3c2ncn2c(C)nnc32)cc1 | 7 |  | 7 |  |  | 
COc1ccc(-n2c(-c3ccccc3)c(-c3ccccc3)c3c(Cl)ncnc32)cc1 | 15 | 12 | 15 | 12 | 182 | 182
COc1ccc(-n2c3c(c(-c4ccccc4)c2-c2ccccc2)C(=C(C#N)C#N)NC=N3)cc1 | 17 | 29 | 17 | 29 | 225 | 225
Cc1ccc(-n2c(-c3ccccc3)c(-c3ccccc3)c3c2ncn2cnnc32)cc1 | 4 |  | 4 |  |  | 
Cc1ccc(-n2c(-c3ccccc3)c(-c3ccccc3)c3c2ncn2c(=S)[nH]nc32)cc1 | 14 | 15 | 14 | 15 |  | 
Cc1ccc(-n2cc(-c3ccccc3)c3c(O)ncnc32)cc1 | 0 |  | 0 |  |  | 
Cc1ccc(-n2c(-c3ccccc3)c(-c3ccccc3)c3c(Cl)ncnc32)cc1 | 10 | 19 | 10 | 19 | 112 | 112
COc1ccc(-n2cc(-c3ccccc3)c(C#N)c2N)cc1 | 0 |  | 0 |  |  | 
